Values after ≈ are worked out from the molar mass of the structure shown.
Experiments:
Pseudomonas aeruginosa [1] = test: Antibacterial activity against Pseudomonas aeruginosa ATCC 27853 incubated for 24 hrs followed by serial sub-cultivation for 24 hrs by microdilution; format: functional; conditions: ATCC 27853, 24 h
In short: (§1)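 MBC: after the 24 h LB broth microdilution (1.0 × 10⁴ CFU per well, 160 rpm), wells were serially sub-cultured into fresh broth plates and incubated a further 24 h. MBC is the lowest concentration with no visible growth, taken as 99.5% killing of the original inoculum. Duplicate, repeated three times.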

Bacillus cereus [2] = test: Antibacterial activity against clinical isolate of Bacillus cereus incubated for 24 hrs followed by serial sub-cultivation for 24 hrs by microdilution; format: functional; in short: as §1
Bacillus cereus [3] = test: Antibacterial activity against clinical isolate of Bacillus cereus after 24 hrs by microdilution method; format: functional
In short: (§2)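 Broth microdilution in 96-well plates. Bacterial suspensions were adjusted in sterile saline to 1.0 × 10⁵ CFU/ml, prepared daily and kept at 4 °C. Compound was added to LB broth with 1.0 × 10⁴ CFU per well and shaken at 160 rpm for 24 h at […] (so in the source). MIC is the lowest concentration with no visible growth under a binocular microscope. OD655 was also read. Duplicate, repeated three times.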

Escherichia coli [4] = test: Antibacterial activity against Escherichia coli ATCC 35210 incubated for 24 hrs followed by serial sub-cultivation for 24 hrs by microdilution; format: functional; conditions: ATCC 35210, 24 h; in short: as §1
Enterococcus faecalis [5] = test: Antibacterial activity against Enterococcus faecalis isolated from human incubated for 24 hrs followed by serial sub-cultivation for 24 hrs by microdilution; format: functional; in short: as §1
Listeria monocytogenes [6] = test: Antibacterial activity against Listeria monocytogenes NCTC 7973 incubated for 24 hrs followed by serial sub-cultivation for 24 hrs by microdilution; format: functional; conditions: NCTC 7973, 24 h; in short: as §1
Pseudomonas aeruginosa [7] = test: Antibacterial activity against Pseudomonas aeruginosa ATCC 27853 after 24 hrs by microdilution method; format: functional; conditions: ATCC 27853, 24 h; in short: as §2
Escherichia coli [8] = test: Antibacterial activity against Escherichia coli ATCC 35210 after 24 hrs by microdilution method; format: functional; conditions: ATCC 35210, 24 h; in short: as §2
Staphylococcus aureus [9] = test: Antibacterial activity against Staphylococcus aureus ATCC 6538 incubated for 24 hrs followed by serial sub-cultivation for 24 hrs by microdilution method; format: functional; conditions: ATCC 6538, 24 h; in short: as §1
Listeria monocytogenes [10] = test: Antibacterial activity against Listeria monocytogenes NCTC 7973 after 24 hrs by microdilution method; format: functional; conditions: NCTC 7973, 24 h; in short: as §2
Enterococcus faecalis [11] = test: Antibacterial activity against Enterococcus faecalis isolated from human after 24 hrs by microdilution method; format: functional; in short: as §2
Staphylococcus aureus [12] = test: Antibacterial activity against Staphylococcus aureus ATCC 6538 after 24 hrs by microdilution method; format: functional; conditions: ATCC 6538, 24 h; in short: as §2
Micrococcus flavus [13] = test: Antibacterial activity against Micrococcus flavus ATCC 10240 after 24 hrs by microdilution method; format: functional; conditions: ATCC 10240, 24 h; in short: as §2
Micrococcus flavus [14] = test: Antibacterial activity against Micrococcus flavus ATCC 10240 incubated for 24 hrs followed by serial sub-cultivation for 24 hrs by microdilution; format: functional; conditions: ATCC 10240, 24 h; in short: as §1
Salmonella typhimurium [15] = test: Antibacterial activity against Salmonella Typhimurium ATCC 13311 incubated for 24 hrs followed by serial sub-cultivation for 24 hrs by microdilution; format: functional, Salmonella enterica subsp. enterica serovar Typhimurium; conditions: Salmonella enterica, ATCC 13311, 24 h; in short: as §1
Salmonella typhimurium [16] = test: Antibacterial activity against Salmonella Typhimurium ATCC 13311 after 24 hrs by microdilution method; format: functional, Salmonella enterica subsp. enterica serovar Typhimurium; conditions: Salmonella enterica, ATCC 13311, 24 h; in short: as §2
Aspergillus flavus [17] = test: Antifungal activity against Aspergillus flavus ATCC 9643 after 72 hrs by serial dilution technique; format: functional; conditions: ATCC 9643, 72 h
In short: (§3)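 Modified microdilution in 96-well plates. Fungi were kept on malt agar at 4 °C. Spores were washed off in sterile 0.85% saline with 0.1% Tween 80. Compounds were dissolved at 1 mg/ml in 5% DMSO with 0.1% Tween 80 and added to malt broth with inoculum. Plates were shaken at 160 rpm for 72 h at 28 °C. Duplicate, repeated three times.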

Aspergillus niger [18] = test: Antifungal activity against Aspergillus niger ATCC 6275 incubated for 72 hrs followed by serial sub-cultivation for 72 hrs by serial dilution technique; format: functional; conditions: ATCC 6275, 72 h
In short: (§4)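 MFC: material from 72 h malt broth microdilution wells was serially sub-cultured into fresh broth plates and incubated a further 72 h at 28 °C. Fungicidal concentration is taken from growth after sub-culture. Duplicate, repeated three times.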

Aspergillus niger [19] = test: Antifungal activity against Aspergillus niger ATCC 6275 after 72 hrs by serial dilution technique; format: functional; conditions: ATCC 6275, 72 h; in short: as §3
Penicillium ochrochloron [20] = test: Antifungal activity against Penicillium ochrochloron ATCC 9112 after 72 hrs by serial dilution technique; format: functional; conditions: ATCC 9112, 72 h; in short: as §3
Candida albicans [21] = test: Antifungal activity against Candida albicans isolated from human incubated for 72 hrs followed by serial sub-cultivation for 72 hrs by serial dilution technique; format: functional; in short: as §4
Talaromyces funiculosus [22] = test: Antifungal activity against Penicillium funiculosum ATCC 36839 incubated for 72 hrs followed by serial sub-cultivation for 72 hrs by serial dilution technique; format: functional; conditions: ATCC 36839, 72 h; in short: as §4
Aspergillus ochraceus [23] = test: Antifungal activity against Aspergillus ochraceus ATCC 12066 after 72 hrs by serial dilution technique; format: functional; conditions: ATCC 12066, 72 h; in short: as §3
Trichoderma viride [24] = test: Antifungal activity against Trichoderma viride IAM 5061 incubated for 72 hrs followed by serial sub-cultivation for 72 hrs by serial dilution technique; format: functional; conditions: IAM 5061, 72 h; in short: as §4
Talaromyces funiculosus [25] = test: Antifungal activity against Penicillium funiculosum ATCC 36839 after 72 hrs by serial dilution technique; format: functional; conditions: ATCC 36839, 72 h; in short: as §3
Trichoderma viride [26] = test: Antifungal activity against Trichoderma viride IAM 5061 after 72 hrs by serial dilution technique; format: functional; conditions: IAM 5061, 72 h; in short: as §3
Aspergillus ochraceus [27] = test: Antifungal activity against Aspergillus ochraceus ATCC 12066 incubated for 72 hrs followed by serial sub-cultivation for 72 hrs by serial dilution technique; format: functional; conditions: ATCC 12066, 72 h; in short: as §4
Aspergillus fumigatus = test: Antifungal activity against Aspergillus fumigatus isolated from human incubated for 72 hrs followed by serial sub-cultivation for 72 hrs by serial dilution technique; format: functional; in short: as §4
Aspergillus flavus [28] = test: Antifungal activity against Aspergillus flavus ATCC 9643 incubated for 72 hrs followed by serial sub-cultivation for 72 hrs by serial dilution technique; format: functional; conditions: ATCC 9643, 72 h; in short: as §4
Aspergillus ochraceus [29] = test: Antifungal activity against Aspergillus ochraceus after 72 hrs by serial dilution technique
Candida albicans [30] = test: Antifungal activity against Candida albicans isolated from human after 72 hrs by serial dilution technique; format: functional; in short: as §3
Penicillium ochrochloron [31] = test: Antifungal activity against Penicillium ochrochloron ATCC 9112 incubated for 72 hrs followed by serial sub-cultivation for 72 hrs by serial dilution technique; format: functional; conditions: ATCC 9112, 72 h; in short: as §4

Row | MIC (Bacillus cereus [3]) | MIC (Pseudomonas aeruginosa [7]) | MIC (Escherichia coli [8]) | MIC (Listeria monocytogenes [10]) | MIC (Enterococcus faecalis [11]) | MIC (Staphylococcus aureus [12]) | MIC (Micrococcus flavus [13]) | MIC (Salmonella typhimurium [16]) | Compound | MBC (Pseudomonas aeruginosa [1]) | MBC (Bacillus cereus [2]) | MBC (Escherichia coli [4]) | MBC (Enterococcus faecalis [5]) | MBC (Listeria monocytogenes [6]) | MBC (Staphylococcus aureus [9]) | MBC (Micrococcus flavus [14]) | MBC (Salmonella typhimurium [15]) | MIC (Aspergillus flavus [17]) | MFC (Aspergillus niger [18]) | MIC (Aspergillus niger [19]) | MIC (Penicillium ochrochloron [20]) | also measured
1 | 248 µM (≈ 86.7 µg/mL) | 744 µM (≈ 260 µg/mL) | 372 µM (≈ 130 µg/mL) | 372 µM (≈ 130 µg/mL) | 248 µM (≈ 86.7 µg/mL) | 248 µM (≈ 86.7 µg/mL) | 248 µM (≈ 86.7 µg/mL) | 248 µM (≈ 86.7 µg/mL) | CC1(C)S[C@@H]2[C@H](NC(=O)[C@H](N)c3ccccc3)C(=O)N2[C@H]1C(=O)O [AMPICILLIN] | 1240 µM (≈ 433 µg/mL) | 372 µM (≈ 130 µg/mL) | 492 µM (≈ 172 µg/mL) | 372 µM (≈ 130 µg/mL) | 744 µM (≈ 260 µg/mL) | 372 µM (≈ 130 µg/mL) | 372 µM (≈ 130 µg/mL) | 492 µM (≈ 172 µg/mL) |  |  |  |  | 
2 |  |  |  |  |  |  |  |  | c1ccc(-c2ccc(C(c3ccccc3)n3ccnc3)cc2)cc1 (centres undefined) [BIFONAZOLE] |  |  |  |  |  |  |  |  | 480 µM (≈ 149 µg/mL) | 640 µM (≈ 199 µg/mL) | 480 µM (≈ 149 µg/mL) | 480 µM (≈ 149 µg/mL) | MFC (Candida albicans [21]): 480 µM (≈ 149 µg/mL); MFC (Talaromyces funiculosus [22]): 800 µM (≈ 248 µg/mL); MIC (Aspergillus ochraceus [23]): 480 µM (≈ 149 µg/mL); MFC (Trichoderma viride [24]): 800 µM (≈ 248 µg/mL); MIC (Talaromyces funiculosus [25]): 640 µM (≈ 199 µg/mL); MIC (Trichoderma viride [26]): 640 µM (≈ 199 µg/mL); MFC (Aspergillus ochraceus [27]): 800 µM (≈ 248 µg/mL); MFC (Aspergillus fumigatus): 640 µM (≈ 199 µg/mL); MFC (Aspergillus flavus [28]): 640 µM (≈ 199 µg/mL); MIC (Aspergillus ochraceus [29]): 480 µM (≈ 149 µg/mL); MIC (Candida albicans [30]): 320 µM (≈ 99.3 µg/mL); MFC (Penicillium ochrochloron [31]): 640 µM (≈ 199 µg/mL)
3 |  |  |  |  |  |  |  |  | CC(=O)N1CCN(c2ccc(OCC3COC(Cn4ccnc4)(c4ccc(Cl)cc4Cl)O3)cc2)CC1 (centres undefined) [KETOCONAZOLE] |  |  |  |  |  |  |  |  | 2850 µM (≈ 1510 µg/mL) | 950 µM (≈ 505 µg/mL) | 380 µM (≈ 202 µg/mL) | 3800 µM (≈ 2020 µg/mL) | MFC (Candida albicans [21]): 950 µM (≈ 505 µg/mL); MFC (Talaromyces funiculosus [22]): 950 µM (≈ 505 µg/mL); MIC (Aspergillus ochraceus [23]): 380 µM (≈ 202 µg/mL); MFC (Trichoderma viride [24]): 5700 µM (≈ 3030 µg/mL); MIC (Talaromyces funiculosus [25]): 380 µM (≈ 202 µg/mL); MIC (Trichoderma viride [26]): 4750 µM (≈ 2520 µg/mL); MFC (Aspergillus ochraceus [27]): 950 µM (≈ 505 µg/mL); MFC (Aspergillus fumigatus): 950 µM (≈ 505 µg/mL); MFC (Aspergillus flavus [28]): 3800 µM (≈ 2020 µg/mL); MIC (Aspergillus ochraceus [29]): 380 µM (≈ 202 µg/mL); MIC (Candida albicans [30]): 380 µM (≈ 202 µg/mL); MFC (Penicillium ochrochloron [31]): 3800 µM (≈ 2020 µg/mL)
4 | 43 µM (≈ 25 µg/mL) | 172 µM (≈ 100 µg/mL) | 172 µM (≈ 100 µg/mL) | 258 µM (≈ 150 µg/mL) | 43 µM (≈ 25 µg/mL) | 172 µM (≈ 100 µg/mL) | 86 µM (≈ 50 µg/mL) | 172 µM (≈ 100 µg/mL) | CN[C@@H]1[C@H](O[C@H]2[C@H](O[C@H]3[C@H](O)[C@@H](O)[C@H](N=C(N)N)[C@@H](O)[C@@H]3N=C(N)N)O[C@@H](C)[C@]2(O)C=O)O[C@@H](CO)[C@H](O)[C@H]1O [STREPTOMYCIN] | 344 µM (≈ 200 µg/mL) | 86 µM (≈ 50 µg/mL) | 344 µM (≈ 200 µg/mL) | 86 µM (≈ 50 µg/mL) | 516 µM (≈ 300 µg/mL) | 344 µM (≈ 200 µg/mL) | 172 µM (≈ 100 µg/mL) | 344 µM (≈ 200 µg/mL) |  |  |  |  | 
